Tests used:
[1] = Tmax in BALB/c mouse at 10 mg/kg, po measured for 8 hrs; assay type: ADME, organism-based; conditions: in vivo
Summary of the method: (§1)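 Dosing in BALB-C mice intravenously or orally, with plasma sampled over 8 h. Parameters (AUC, T1/2, Cl, Vd, Cmax, Tmax) come from a noncompartmental model. Units: AUC h.ng/ml, Vd L/Kg, Cmax ng/ml, Tmax h.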

[2] = Clearance in BALB/c mouse at 5 mg/kg, iv measured for 8 hrs; assay type: ADME, organism-based; conditions: in vivo
Summary of the method: (§2)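 BALB/c mice dosed I.V. or P.O. at the stated dose; plasma levels followed for 8 h. Parameters from noncompartmental analysis: AUC (h.ng/ml), T1/2 (h), Cl (L/h/Kg), Vd (L/Kg), Cmax (ng/ml), Tmax (h).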

[3] = biological target: Voltage-gated inwardly rectifying potassium channel KCNH2 (Homo sapiens, UniProt Q12809); experiment: Inhibition of human ERG by fluorescence polarization assay
Voltage-gated inwardly rectifying potassium channel KCNH2, sequence (Q12809 whole entry): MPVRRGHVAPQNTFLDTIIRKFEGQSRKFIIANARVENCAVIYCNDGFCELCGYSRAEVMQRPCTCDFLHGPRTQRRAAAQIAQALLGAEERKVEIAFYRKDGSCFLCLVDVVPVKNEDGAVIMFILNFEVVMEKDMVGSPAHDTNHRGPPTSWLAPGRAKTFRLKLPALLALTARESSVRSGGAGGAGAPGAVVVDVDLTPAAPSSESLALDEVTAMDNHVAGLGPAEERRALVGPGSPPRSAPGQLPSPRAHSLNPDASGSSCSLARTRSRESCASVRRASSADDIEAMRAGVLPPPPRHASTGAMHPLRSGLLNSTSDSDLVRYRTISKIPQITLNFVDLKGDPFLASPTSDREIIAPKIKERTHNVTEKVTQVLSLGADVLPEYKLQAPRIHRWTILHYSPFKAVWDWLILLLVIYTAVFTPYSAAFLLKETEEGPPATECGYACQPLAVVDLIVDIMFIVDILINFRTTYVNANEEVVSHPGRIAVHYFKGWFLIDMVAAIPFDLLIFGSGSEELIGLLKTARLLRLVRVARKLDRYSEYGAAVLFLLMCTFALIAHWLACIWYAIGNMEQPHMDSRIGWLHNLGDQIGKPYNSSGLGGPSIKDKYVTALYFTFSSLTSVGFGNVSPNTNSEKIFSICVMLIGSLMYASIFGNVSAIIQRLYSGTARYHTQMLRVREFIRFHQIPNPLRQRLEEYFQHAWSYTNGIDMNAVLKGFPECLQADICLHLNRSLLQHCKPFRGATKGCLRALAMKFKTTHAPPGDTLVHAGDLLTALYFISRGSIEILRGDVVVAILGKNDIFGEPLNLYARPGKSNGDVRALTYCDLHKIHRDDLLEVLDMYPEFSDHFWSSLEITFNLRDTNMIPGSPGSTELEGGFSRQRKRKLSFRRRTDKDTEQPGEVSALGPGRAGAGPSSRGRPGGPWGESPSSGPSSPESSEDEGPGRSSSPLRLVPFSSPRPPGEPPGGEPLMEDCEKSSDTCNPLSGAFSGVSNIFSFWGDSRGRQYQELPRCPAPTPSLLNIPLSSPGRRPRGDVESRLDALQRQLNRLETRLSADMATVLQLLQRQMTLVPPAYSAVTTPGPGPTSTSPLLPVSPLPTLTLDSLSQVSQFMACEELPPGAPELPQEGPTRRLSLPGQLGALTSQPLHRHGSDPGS
Summary of the method: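 Predictor h-ERG membrane preparations (sonicated) incubated with test compound dilutions and fluorescent tracer (working 4X tracer at 4 nM) at room temperature for ≥1 h. Read-out by fluorescence polarization, ex 530/25, em 590/35.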

[4] = biological target: Phosphatidylinositol 4,5-bisphosphate 3-kinase catalytic subunit gamma isoform (Homo sapiens, UniProt P48736); experiment: Inhibition of human p110gamma using PIP2 as substrate in presence of ATP measured by HTRF assay
Summary of the method: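 HTRF PI3-kinase assay with PIP2 at 10 µM. Enzyme and ATP levels (ATP at 50× KM): p110α/p85α 100 pM with 200 µM ATP; p110δ/p85α 100 pM with 200 µM ATP; p110β/p85α 500 pM with 250 µM ATP; p110γ 4 nM with 100 µM ATP. Activity normalized to no-compound control, variable-slope sigmoidal fit. Two independent experiments in duplicate.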

[5] = species: Homo sapiens; experiment: Selectivity ratio of Ki for human p110gamma to Ki for human p110alpha/p85alpha using PIP2 as substrate in presence of ATP
Summary of the method: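 Ki from a PI3-kinase HTRF assay run per manufacturer. Enzyme levels: p110α/p85α and p110δ/p85α 100 pM, p110β/p85α 500 pM, p110γ 4 nM. ATP at 50× KM: 200 μM (α, δ), 250 μM (β), 100 μM (γ). PIP2 10 μM. Activity normalized to no-compound control. Ratio is the isoform Ki over the α Ki.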

[6] = Half life in BALB/c mouse at 10 mg/kg, po measured for 8 hrs; assay type: ADME, organism-based; conditions: in vivo; summary of the method: as §2
[7] = Volume of distribution in BALB/c mouse at 5 mg/kg, iv measured for 8 hrs; assay type: ADME, organism-based; conditions: in vivo; summary of the method: as §1
[8] = biological target: PI3-kinase p110-alpha/p85-alpha (Homo sapiens, UniProt P42336, H1047R); experiment: Inhibition of p110alpha H1047R mutant/p85alpha (unknown origin) using PIP2:3PS lipid kinase as substrate in presence of ATP measured by ADP-Glo lipid kinase assay; assay type: protein-complex assay
PI3-kinase p110-alpha/p85-alpha (Homo sapiens, UniProt P42336, H1047R), sequence (P42336 whole entry H1047R, looked up): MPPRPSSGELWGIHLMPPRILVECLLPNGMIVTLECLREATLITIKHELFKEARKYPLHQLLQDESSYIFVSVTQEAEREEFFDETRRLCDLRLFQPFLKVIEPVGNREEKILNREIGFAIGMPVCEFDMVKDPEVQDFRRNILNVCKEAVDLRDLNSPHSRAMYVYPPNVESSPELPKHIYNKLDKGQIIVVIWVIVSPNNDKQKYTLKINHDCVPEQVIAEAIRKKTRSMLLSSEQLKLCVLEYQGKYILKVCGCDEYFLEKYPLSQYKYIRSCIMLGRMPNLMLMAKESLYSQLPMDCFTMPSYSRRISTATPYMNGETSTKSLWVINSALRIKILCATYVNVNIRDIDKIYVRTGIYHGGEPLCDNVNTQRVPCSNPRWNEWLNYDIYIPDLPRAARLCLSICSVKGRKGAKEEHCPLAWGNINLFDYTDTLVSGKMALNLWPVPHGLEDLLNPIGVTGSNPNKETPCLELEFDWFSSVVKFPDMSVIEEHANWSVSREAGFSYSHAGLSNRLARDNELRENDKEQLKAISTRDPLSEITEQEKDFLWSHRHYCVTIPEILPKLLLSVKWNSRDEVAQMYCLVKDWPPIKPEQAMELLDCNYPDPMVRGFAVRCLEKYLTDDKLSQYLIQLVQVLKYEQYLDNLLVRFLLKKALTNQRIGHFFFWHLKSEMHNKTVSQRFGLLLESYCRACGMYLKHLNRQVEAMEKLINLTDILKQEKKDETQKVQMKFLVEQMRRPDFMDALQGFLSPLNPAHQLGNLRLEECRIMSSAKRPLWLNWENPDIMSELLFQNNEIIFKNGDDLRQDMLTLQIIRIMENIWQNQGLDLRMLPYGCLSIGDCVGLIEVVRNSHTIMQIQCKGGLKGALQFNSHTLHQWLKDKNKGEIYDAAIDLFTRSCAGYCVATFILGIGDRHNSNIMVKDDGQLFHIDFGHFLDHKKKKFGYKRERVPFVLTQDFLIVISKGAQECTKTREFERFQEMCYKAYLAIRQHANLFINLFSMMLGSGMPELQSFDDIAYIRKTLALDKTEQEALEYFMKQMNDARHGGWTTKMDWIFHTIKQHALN
Summary of the method: (§3)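 Lipid kinase assay with PIP2:3PS substrate held at 3.25 µM. Activity normalized to no-compound control for each enzyme and fitted to a variable-slope sigmoidal dose-response curve.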

[9] = species: Homo sapiens; experiment: Selectivity ratio of IC50 for recombinant human GST tagged mTOR (1360 to 2549 residues) expressed in baculovirus expression system to IC50 for human full length p110alpha (1 to 1068 residues) expressed in baculovirus-infected Sf21 cells
Summary of the method: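 mTOR activity measured by LanthaScreen assay. PI3K-α activity measured by ADP Hunter Plus (ADP accumulation, fluorescence ex 544/em 580 nm), normalized to no-compound control and fitted to a sigmoid dose-response curve. IC50s are the average of two independent experiments. Ratio is mTOR IC50 over PI3K-α IC50.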

[10] = Inhibition of p110alpha E545K mutant/p85alpha (unknown origin) using PIP2:3PS lipid kinase as substrate in presence of ATP measured by ADP-Glo lipid kinase assay; design: species or system Homo sapiens; summary of the method: as §3
[11] = tested on: HCT-116; experiment: Growth inhibition of human HCT-116 cells harboring mutated p110alpha measured after 72 hrs by Cell titre Glo-luminiscence cell viability assay; assay type: functional
Summary of the method: (§4)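 Cells harvested just before confluency and seeded at 4,000 cells/well, then left 24 h before dosing. Serial dilutions from 10 mM DMSO stocks, final DMSO ≤0.5%, each concentration in duplicate.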

[12] = Inhibition of PI3K/mTOR in human MCF7 cells assessed as reduction of P70S6K phosphorylation at Thr389 residue measured after 3 hrs by western blot assay; assay type: cell-based; conditions: MCF7, 3 h
Summary of the method: (§5)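 MCF7 cells treated for 3 h across a dose range, washed and lysed with phosphatase and protease inhibitors. Lysates run on 10% SDS-PAGE and blotted, antibodies incubated overnight at 4 °C.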

[13] = Inhibition of PI3K/mTOR in human MCF7 cells assessed as reduction of S6 phosphorylation at Ser235/236 residue measured after 3 hrs by western blot assay; assay type: cell-based; conditions: MCF7, 3 h; summary of the method: as §5
[14] = Oral bioavailability in BALB/c mouse at 10 mg/kg measured for 8 hrs; assay type: ADME, organism-based; conditions: in vivo; summary of the method: as §2
[15] = tested on: HT-29; experiment: Growth inhibition of human HT-29 cells harboring mutated p110alpha measured after 72 hrs by Cell titre Glo-luminiscence cell viability assay; assay type: functional; summary of the method: as §4
[16] = Inhibition of PI3K/mTOR in human MCF7 cells assessed as reduction of AKT phosphorylation at Thr308 residue measured after 3 hrs by western blot assay; assay type: cell-based; conditions: MCF7, 3 h; summary of the method: as §5
[17] = biological target: PI3-kinase p110-delta/p85-alpha (Homo sapiens, UniProt O00329); experiment: Inhibition of human p110delta/p85alpha using PIP2 as substrate in presence of ATP measured by HTRF assay; assay type: protein-complex assay
PI3-kinase p110-delta/p85-alpha, sequence (P27986 whole entry): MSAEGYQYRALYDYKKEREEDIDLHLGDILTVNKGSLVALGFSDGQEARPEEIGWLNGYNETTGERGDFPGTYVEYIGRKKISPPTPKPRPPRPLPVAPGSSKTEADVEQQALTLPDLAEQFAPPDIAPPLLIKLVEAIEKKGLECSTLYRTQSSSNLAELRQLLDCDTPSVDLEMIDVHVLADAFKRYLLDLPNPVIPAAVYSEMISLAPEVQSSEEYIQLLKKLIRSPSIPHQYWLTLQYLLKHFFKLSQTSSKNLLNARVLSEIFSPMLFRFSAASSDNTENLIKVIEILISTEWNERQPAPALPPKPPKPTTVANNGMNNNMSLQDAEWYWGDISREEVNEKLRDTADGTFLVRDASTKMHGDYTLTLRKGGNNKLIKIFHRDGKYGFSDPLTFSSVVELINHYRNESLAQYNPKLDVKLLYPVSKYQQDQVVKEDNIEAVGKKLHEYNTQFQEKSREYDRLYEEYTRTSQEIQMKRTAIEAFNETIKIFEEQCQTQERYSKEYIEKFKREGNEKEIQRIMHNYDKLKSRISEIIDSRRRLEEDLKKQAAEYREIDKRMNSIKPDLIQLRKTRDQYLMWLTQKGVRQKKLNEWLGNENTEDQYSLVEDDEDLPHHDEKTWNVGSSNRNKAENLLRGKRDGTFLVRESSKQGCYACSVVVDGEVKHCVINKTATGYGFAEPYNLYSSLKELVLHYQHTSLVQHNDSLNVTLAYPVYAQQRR
PI3-kinase p110-delta/p85-alpha, sequence (O00329 whole entry): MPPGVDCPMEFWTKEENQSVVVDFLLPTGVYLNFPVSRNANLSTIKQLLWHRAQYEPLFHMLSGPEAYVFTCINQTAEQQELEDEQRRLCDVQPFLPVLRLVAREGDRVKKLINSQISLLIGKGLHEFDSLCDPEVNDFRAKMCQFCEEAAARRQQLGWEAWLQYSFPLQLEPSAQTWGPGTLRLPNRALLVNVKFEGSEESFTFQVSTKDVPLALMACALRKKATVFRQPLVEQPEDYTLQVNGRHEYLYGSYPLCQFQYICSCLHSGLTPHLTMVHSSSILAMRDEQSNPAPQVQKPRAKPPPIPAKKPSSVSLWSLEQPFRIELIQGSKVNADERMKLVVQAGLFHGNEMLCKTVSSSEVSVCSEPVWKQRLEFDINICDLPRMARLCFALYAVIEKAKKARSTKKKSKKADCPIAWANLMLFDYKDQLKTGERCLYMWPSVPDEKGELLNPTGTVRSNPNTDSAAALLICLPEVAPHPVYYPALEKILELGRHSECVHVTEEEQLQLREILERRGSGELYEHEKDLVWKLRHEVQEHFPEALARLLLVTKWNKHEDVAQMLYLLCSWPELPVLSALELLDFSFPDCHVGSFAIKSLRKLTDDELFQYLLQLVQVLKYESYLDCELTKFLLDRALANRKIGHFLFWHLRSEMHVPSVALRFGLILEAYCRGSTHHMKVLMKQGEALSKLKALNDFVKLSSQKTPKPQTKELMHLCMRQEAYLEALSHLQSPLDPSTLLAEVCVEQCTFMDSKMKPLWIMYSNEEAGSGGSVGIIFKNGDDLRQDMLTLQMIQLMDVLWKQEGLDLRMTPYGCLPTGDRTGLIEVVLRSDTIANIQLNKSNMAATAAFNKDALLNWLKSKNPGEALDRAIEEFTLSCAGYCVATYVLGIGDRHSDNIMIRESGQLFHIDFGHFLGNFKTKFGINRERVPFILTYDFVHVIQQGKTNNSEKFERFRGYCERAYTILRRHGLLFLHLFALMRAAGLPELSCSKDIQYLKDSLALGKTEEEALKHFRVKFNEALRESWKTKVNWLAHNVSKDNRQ

[18] = Half life in BALB/c mouse at 5 mg/kg, iv measured for 8 hrs; assay type: ADME, organism-based; conditions: in vivo; summary of the method: as §2
[19] = Inhibition of PI3K/mTOR in human U2OS cells assessed as inhibition of AKT1 phosphorylation at Ser473 residue by C-ELISA; assay type: cell-based
Summary of the method: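 U2OS osteosarcoma cells grown in 0.1% FBS and serum-stimulated. Endogenous phospho-AKT1 Ser473 quantified by cell-based ELISA with chemiluminescent substrate. Signal plotted against inhibitor concentration and fitted to a sigmoid dose-response curve.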

[20] = AUC(infinity) in BALB/c mouse at 10 mg/kg, po measured for 8 hrs; assay type: ADME, organism-based; design: route oral, time 8 hrs, dose 10 mg/kg; conditions: in vivo; summary of the method: as §2
[21] = Plasma concentration in BALB/c mouse at 10 mg/kg, po measured for 8 hrs; assay type: ADME, organism-based; summary of the method: as §1
[22] = tested on: MCF7; experiment: Growth inhibition of human MCF7 cells harboring mutated p110alpha measured after 72 hrs by Cell titre Glo-luminiscence cell viability assay; assay type: functional; summary of the method: as §4
[23] = biological target: PI3-kinase p110-alpha/p85-alpha (Homo sapiens, UniProt P42336); experiment: Inhibition of human p110alpha/p85alpha using PIP2 as substrate in presence of ATP measured by HTRF assay; assay type: protein-complex assay
PI3-kinase p110-alpha/p85-alpha (Homo sapiens, UniProt P42336), sequence (P27986 whole entry): as the sequence (P27986 whole entry) above
PI3-kinase p110-alpha/p85-alpha (Homo sapiens, UniProt P42336), sequence (P42336 whole entry): as the sequence (P42336 whole entry H1047R, looked up) above, with R1047H counted along it

[24] = Inhibition of PI3K/mTOR in human MCF7 cells assessed as reduction of AKT phosphorylation at Ser473 residue measured after 3 hrs by western blot assay; assay type: cell-based; conditions: MCF7, 3 h; summary of the method: as §5

Tmax [1]: 0.5 h
clearance [2]: 31.5 mL/min/kg
Ki [4]: 0.98 nM
Selectivity ratio [5]: 6.3
half-life [6]: 5.22 h
Vd [7]: 5.98 L/kg
Ki [8]: 0.1 nM
Ki [10]: 0.14 nM
GI50 [11]: 22.8 nM
EC50 [12]: 0.92 nM
EC50 [13]: 0.84 nM
bioavailability [14]: 84.6%
GI50 [15]: 8.2 nM
EC50 [16]: 0.14 nM
Ki [17]: 0.06 nM
half-life [18]: 2.59 h
EC50 [19]: 0.17 nM
AUC(0-inf) [20]: 4480 ng·h/mL
concentration at 8 h [21]: 202 ng/mL
GI50 [22]: 7 nM
Ki [23]: 0.16 nM
EC50 [24]: 0.46 nM
SMILES: COc1ncc2cc1NS(=O)(=O)c1cccc(c1)C(=O)NCc1cncc(c1)-c1cnc3ccc-2cn13
IC50 [3]: > 30000 nM
Ratio IC50 [9]: 4.1
